In test [1] the target is T1, Glycogen phosphorylase, liver form (Homo sapiens, UniProt P06737).
T1 sequence (P06737 whole entry): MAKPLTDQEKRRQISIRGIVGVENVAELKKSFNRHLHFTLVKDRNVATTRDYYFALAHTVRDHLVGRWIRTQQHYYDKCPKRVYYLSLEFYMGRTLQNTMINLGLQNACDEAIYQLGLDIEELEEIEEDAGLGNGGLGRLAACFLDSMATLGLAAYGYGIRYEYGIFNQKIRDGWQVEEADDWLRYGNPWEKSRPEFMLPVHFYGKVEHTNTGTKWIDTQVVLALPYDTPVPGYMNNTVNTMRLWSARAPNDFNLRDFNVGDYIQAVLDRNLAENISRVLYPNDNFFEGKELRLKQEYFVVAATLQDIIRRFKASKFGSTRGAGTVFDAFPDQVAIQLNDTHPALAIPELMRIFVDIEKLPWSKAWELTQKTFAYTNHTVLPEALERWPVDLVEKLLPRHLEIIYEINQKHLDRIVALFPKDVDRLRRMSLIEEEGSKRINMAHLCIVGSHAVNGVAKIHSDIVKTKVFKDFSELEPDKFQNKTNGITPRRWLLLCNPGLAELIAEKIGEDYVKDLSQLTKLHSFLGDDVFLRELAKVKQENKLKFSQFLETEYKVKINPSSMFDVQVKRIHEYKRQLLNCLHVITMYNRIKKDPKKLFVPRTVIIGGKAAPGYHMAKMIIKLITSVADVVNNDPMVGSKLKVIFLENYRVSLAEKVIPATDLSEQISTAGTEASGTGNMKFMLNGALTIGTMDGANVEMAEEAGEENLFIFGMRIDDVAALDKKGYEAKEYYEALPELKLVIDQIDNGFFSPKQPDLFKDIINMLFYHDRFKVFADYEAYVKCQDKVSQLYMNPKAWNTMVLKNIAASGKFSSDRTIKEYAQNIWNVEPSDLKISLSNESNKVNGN
In words: Inhibition of human liver glycogen phosphorylase a in absence of glucose.

Test [2] has as its target T2, Glycogen phosphorylase, liver form (Homo sapiens) (UniProt P06737).
T2 sequence (whole entry): T1 sequence (P06737 whole entry)
Briefly: Inhibition of human liver glycogen phosphorylase a in absence of glucose at 10 uM.

Test [3] concerns the target T1, Glycogen phosphorylase, liver form. In words: Inhibition of human liver glycogen phosphorylase a in presence of glucose. A digest of the protocol:
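Recombinant human liver GPa assayed in the forward direction by NADPH formation, coupled through phosphoglucomutase (77 U/L) and glucose-6-phosphate dehydrogenase (385 U/L). Conditions: pH 6.8 phosphate buffer with 45 mM KH2PO4, β-NADP, glucose 1,6-bisphosphate, 0.24% glycogen and 10.85 mM glucose. Compounds were added in DMSO before the enzyme; DMSO served as blank and caffeine as positive control. Enzyme addition started the reaction; IC50 was derived by logistic regression.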

Take `O=C(/C=C/c1ccc(Cl)c(Cl)c1)NCCCCCCCCNC(=O)/C=C/c1ccc(Cl)c(Cl)c1`: the IC50 in test [1] came out at 33000 nM.
In test [2], `O=C(/C=C\c1ccc(Cl)c(Cl)c1)NCCCCCNC(=O)/C=C\c1ccc(Cl)c(Cl)c1` came in with an inhibition of 36%.
Still for that read-out and setting: under `O=C(/C=C/c1ccc(Cl)c(Cl)c1)NCCNCCNC(=O)/C=C/c1ccc(Cl)c(Cl)c1` stands 51%.
As for `O=C(/C=C/c1ccc(Cl)c(Cl)c1)NCCCCNC(=O)/C=C/c1ccc(Cl)c(Cl)c1`, the 50% inhibitory concentration (IC50) in test [1] came to 420 nM; in test [3], 43 nM.
In the case of `O=C(/C=C/c1ccc(Cl)c(Cl)c1)NCCSCCNC(=O)/C=C/c1ccc(Cl)c(Cl)c1`, the figures for the concentration for half-maximal inhibition (IC50) in test [1] and in test [3] were 450 nM and 12 nM, respectively.
`O=C(/C=C/c1ccc(Cl)c(Cl)c1)NCC[S+]([O-])CCNC(=O)/C=C/c1ccc(Cl)c(Cl)c1`: the IC50 in test [1] worked out at 310 nM; in test [3], 26 nM.
In the same order, the values of `O=C(/C=C/c1ccc(Cl)c(Cl)c1)NCCCCCNC(=O)/C=C/c1ccc(Cl)c(Cl)c1` are 260 nM and 23 nM.
`CCCNC(=O)/C=C/c1ccc(Cl)c(Cl)c1` gave an inhibition in test [2] of 0%.
`O=C(/C=C/c1ccc(Cl)c(Cl)c1)NCCCNC(=O)/C=C/c1ccc(Cl)c(Cl)c1` displayed a half-maximal inhibitory concentration (IC50) in test [1] of 55000 nM.
The same measure, in the same setting: under `O=C(/C=C/c1ccc(Cl)c(Cl)c1)NCCCCCCCNC(=O)/C=C/c1ccc(Cl)c(Cl)c1` stands 11000 nM.
Turning to `O=C(/C=C/c1ccc(Cl)c(Cl)c1)NCCOCCNC(=O)/C=C/c1ccc(Cl)c(Cl)c1`, the figures for the IC50 in test [1] and in test [3] were 430 nM and 26 nM, respectively.
The compound `O=C(/C=C/c1ccc(Cl)c(Cl)c1)NCCS(=O)(=O)CCNC(=O)/C=C/c1ccc(Cl)c(Cl)c1` yielded an IC50 in test [1] of 1500 nM.
On the same count and under the same terms, under `O=C(/C=C/c1ccc(Cl)c(Cl)c1)NCCCCCCNC(=O)/C=C/c1ccc(Cl)c(Cl)c1` stands 18000 nM; under `O=C(CCc1ccc(Cl)c(Cl)c1)NCCCCCNC(=O)CCc1ccc(Cl)c(Cl)c1`, 45000 nM.
Still for that read-out and setting: under `O=C(/C=C/c1ccc(Cl)c(Cl)c1)NCCNC(=O)/C=C/c1ccc(Cl)c(Cl)c1` stands 20000 nM; under `O=C(C#Cc1ccc(Cl)c(Cl)c1)NCCCCCNC(=O)C#Cc1ccc(Cl)c(Cl)c1`, 59000 nM.
Compound `CC(C)(C)OC(=O)N(CCNC(=O)/C=C/c1ccc(Cl)c(Cl)c1)CCNC(=O)/C=C/c1ccc(Cl)c(Cl)c1` displayed an inhibition in test [2] of 48%.
